A3A deaminase: APOBEC3A ssDNA deaminase inhibitors, primary screen, selectivity assay for APOBEC3G inhibitor project, biochemical, FAM/TAMRA oligo cleavage fluorescence | inhibition, % at 20 µM | recombinant A3A, FAM/TAMRA ssDNA deamination fluorescence | actives 0.41% (n = 330,000);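 active = at least 40% inhibition at 20 µM here, with at most 30% in a related deaminase screen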
Target sequence (P31941 whole entry, looked up): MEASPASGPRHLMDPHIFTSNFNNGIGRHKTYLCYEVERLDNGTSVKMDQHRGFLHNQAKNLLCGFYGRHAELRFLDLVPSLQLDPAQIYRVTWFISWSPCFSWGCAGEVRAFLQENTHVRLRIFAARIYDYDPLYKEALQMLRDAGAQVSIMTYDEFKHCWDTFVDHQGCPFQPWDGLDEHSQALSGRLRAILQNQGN
APOBEC3G inh: APOBEC3G DNA deaminase inhibitors, primary screen, biochemical, fluorescence, single-stranded DNA substrate, uHTS | recombinant A3G, ssDNA deamination FAM/TAMRA fluorescence | actives 0.28% (n = 330,000) | inhibition, % at 20 µM;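 active = inhibition of at least 40% at 20 µM, with no more than 30% in the related APOBEC3A deaminase screen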
PRMT1 FP inh: PRMT1 methyltransferase inhibitors, primary screen, biochemical, fluorescence polarization; actives 1.3% (n = 370,000); AID 652257, 2013; Protein arginine N-methyltransferase 1 (Homo sapiens), Q99873; recombinant PRMT1, activity-based probe fluorescence polarization; inhibition, % at 2.79 µM;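 active = inhibition above about 21% made by adding two undisclosed values, limit read from the data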
Target sequence (Q99873 whole entry, looked up): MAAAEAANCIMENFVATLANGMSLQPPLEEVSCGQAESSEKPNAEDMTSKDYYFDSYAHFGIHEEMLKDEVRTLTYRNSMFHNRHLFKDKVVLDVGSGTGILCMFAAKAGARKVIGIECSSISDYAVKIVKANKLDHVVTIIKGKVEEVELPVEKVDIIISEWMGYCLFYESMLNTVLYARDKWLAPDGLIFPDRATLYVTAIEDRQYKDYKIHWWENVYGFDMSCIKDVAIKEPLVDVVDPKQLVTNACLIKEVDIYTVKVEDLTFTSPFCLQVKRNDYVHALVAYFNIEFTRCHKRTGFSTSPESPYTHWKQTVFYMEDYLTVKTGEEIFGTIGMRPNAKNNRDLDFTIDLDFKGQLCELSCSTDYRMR
ABHD5-PLIN5 inh: ABHD5-PLIN5 interaction inhibitors, primary screen, cell lysate, split luciferase complementation, luminescence; AID 602281, 2012; inhibition, % at 4 µM; Split G. princeps luciferase complementation, 4 h; Perilipin-5 (Homo sapiens) + 1-acylglycerol-3-phosphate O-acyltransferase ABHD5 (Homo …; actives 0.78% (n = 360,000);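 active = inhibition above the mean inhibition across every tested compound plus 3 SD, cut at about 22% in these data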
NS3 helicase inh: inhibitors of HCV NS3 helicase, primary screen, biochemical, Cy5 molecular beacon fluorescence | Hepatitis C virus NS3 helicase | actives 0.56% (n = 290,000) | NS3 helicase DNA unwinding | inhibition, % at 10.9 µM;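 active = inhibition above the mean of all tested compounds plus 3 SD, set per campaign, cut at about 35% in these data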
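System: Hepatitis C virus NS3 helicase domain fragment enzyme | Reagent: Annealed dual-labelled DNA beacon duplex, ATP-started | Compound dosing: 10.9 µM single point, 0.8% DMSO | Incubation: 1 h reaction at 25 °C, ATP-initiated | Technique: Cy5 fluorescence | Evaluation: Percent inhibition from t60/t0 fluorescence ratio | Benchmarks: Low DMSO, high thioflavine S at 110 µM | Replication: Singlicate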
HCV core dimer: inhibitors of HCV core protein dimerization, primary screen, biochemical, TR-FRET, high-throughput | TR-FRET GST/Flag-core106 dimerization, 1536-well | inhibition, % at 5 µM | actives 0.33% (n = 300,000);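 active = inhibition above the mean of all tested compounds plus 3 SD, set per screening campaign, cut at about 45% in these data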
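System: GST/Flag-tagged HCV core106 proteins. Incubation: compound-protein-antibody incubation 4 h at 22.5 °C. Technique: HTRF with 340 nm excitation, 617/671 nm emission. Medium: KF-containing HEPES buffer, pH 7.45, DTT, CHAPS, BSA. Read-out: inhibition (%) from 671 over 617 nm ratio. Also added: Eu(K)-anti-GST 90 ng/mL plus XL665-anti-Flag 1 µg/mL.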
APOBEC3A confirm: APOBEC3A deaminase inhibitors, retest, confirmation, selectivity assay for APOBEC3G inhibitor project, biochemical, single concentration, fluorescence readout; shares compounds with A3A deaminase; recombinant A3A, ssDNA deaminase UDG fluorescence assay; inhibition, % at 20 µM; actives 63% (n = 1,400); AID 493151, 2011;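 active = inhibition reaching a set limit, 80% of the first screen's cutoff, at 20 µM in any replicate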
UDG A3A counter: E. coli UDG inhibitors, confirmation, counter-screen for APOBEC3A inhibitor project, biochemical, single concentration, fluorescence, FAM/TAMRA oligo | shares compounds with A3A deaminase | UDG counterscreen, FAM/TAMRA uracil oligo fluorescence | inhibition, % at 20 µM | 1,000 tested, under 10 active; call rule not given here
A3G conf: APOBEC3G deaminase inhibitor retest, confirmation, biochemical, fluorescence, single-stranded DNA substrate, single concentration | shares compounds with APOBEC3G inh | recombinant A3G ssDNA deaminase, UDG/FAM-TAMRA fluorescence | inhibition, % at 20 µM | actives 72% (n = 890) | AID 493152, 2011;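 active = inhibition reaching a set limit in any replicate at 20 µM, the limit being 80% of the first screen's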
UDG ctr A3G: E. coli UDG inhibitors, confirmation, counter-screen for APOBEC3G inhibitor project, biochemical, single concentration, fluorescence, FAM/TAMRA oligo | shares compounds with APOBEC3G inh | UDG counterscreen | inhibition, % at 20 µM | 710 tested, under 10 active | AID 504715, 2011;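 active = compounds giving 40% or more inhibition at 20 µM in any one of the three replicates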;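 note: inhibitors lower the FAM signal released by uracil excision and alkaline cleavage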
ABHD5 PLIN5 conf: ABHD5-PLIN5 interaction inhibitors, confirmation, biochemical, luminescence | actives 67% (n = 2,200) | shares compounds with ABHD5-PLIN5 inh | inhibition, % at 4 µM; in the data active = inhibition above about 23%
HNF4 counter: HNF4 dimerization inhibitors, counter-screen for ABHD5-PLIN5 interaction inhibitor project, biochemical, split-luciferase complementation, luminescence; shares compounds with ABHD5-PLIN5 inh; inhibition, % at 4 µM; actives 77% (n = 2,200); AID 651674, 2012;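 active = mean inhibition across replicate wells exceeding the computed hit threshold, cut at about 13% in these data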;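 note: light from luciferase halves that rejoin when HNF4 fusion proteins dimerize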
PRMT1 confirm: PRMT1 methyltransferase inhibitors, confirmation, biochemical, fluorescence polarization, triplicate | recombinant His-PRMT1, activity-based probe fluorescence polarization | shares compounds with PRMT1 FP inh | AID 687036, 2013 | inhibition, % at 2.79 µM | actives 42% (n = 3,300);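 active = mean inhibition across replicates above the hit cutoff derived for the earlier primary screen, cut at about 22% in these data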
Large screens that a line does not name were inactive (follow-up assays come after a bar, where shown). Most compounds without a hit are left out; they make up all but 2.9% or so of the library.

Cc1ccccc1-c1noc(CCC(=O)NCC2CCCO2)n1 (stereo not drawn)	A3A deaminase 44.2 | APOBEC3A confirm inactive
CCSS(=O)(=O)c1cccc2cccnc12	APOBEC3G inh 68, PRMT1 FP inh 93 | A3G conf 66 | UDG ctr A3G inactive | PRMT1 confirm 98
COCCN(C(=O)c1cc(-c2ccco2)nc2ccccc12)c1c(N)n(Cc2ccccc2)c(=O)[nH]c1=O	A3A deaminase 46, PRMT1 FP inh 83 (no result: NS3 helicase inh, HCV core dimer) | APOBEC3A confirm 32 | UDG A3A counter inactive | PRMT1 confirm inactive
COC(=O)C(C)Sc1n[nH]c(=S)s1 (stereo not drawn)	APOBEC3G inh 84, PRMT1 FP inh 35 | A3G conf 84 | UDG ctr A3G inactive | PRMT1 confirm inactive
N#C/C(=C\c1ccc(F)c(Br)c1)C(=O)NC1CC1	none
O=C1NC(=O)/C(=C\c2ccc(Br)o2)S1	A3A deaminase 55, PRMT1 FP inh 43 | APOBEC3A confirm inactive | PRMT1 confirm inactive
S=c1[nH]c(-c2ccccc2)cn1/N=C/c1ccc(Br)cc1	none
O=C(O)C1Nc2c(cccc2C(F)(F)F)C2C=CCC12 (stereo not drawn)	none (no result: A3A deaminase, APOBEC3G inh, PRMT1 FP inh, ABHD5-PLIN5 inh, HCV core dimer)
COc1ccc(S(=O)(=O)Cc2ccc(C(=O)NCc3ccccn3)o2)cc1	none
O=C(CC1(O)C(=O)Nc2cc(Cl)cc(Cl)c21)c1ccccc1O (stereo not drawn)	A3A deaminase 65 | APOBEC3A confirm inactive | UDG A3A counter inactive
Oc1ccccc1CC=NC1CCCCC1	none (no result: A3A deaminase, APOBEC3G inh, NS3 helicase inh, HCV core dimer)
Cc1sc(NC(=O)c2ccccc2)c(C(=O)NC(C)C)c1C	none
CO[C@@]1(NC(=O)C2SC(=C(C(N)=O)C(=O)O)S2)C(=O)N2C(C(=O)O)=C(CSc3nnnn3C)CS[C@@H]21 (stereo partly drawn)	A3A deaminase 50, PRMT1 FP inh 37 (no result: NS3 helicase inh) | APOBEC3A confirm 43 | UDG A3A counter inactive | PRMT1 confirm inactive
COc1ccc2[nH]c3c(c2c1)CCN[C@]31C(=O)Nc2ccccc21	none (no result: A3A deaminase, APOBEC3G inh, ABHD5-PLIN5 inh, NS3 helicase inh, HCV core dimer)
Cc1cc(N)ccc1NC(=O)CN1CCCC1	none
COc1ccc(NC(=O)CSc2nc3ccsc3c(=O)n2Cc2ccccn2)c(OC)c1	A3A deaminase 43, PRMT1 FP inh 29 | APOBEC3A confirm inactive | UDG A3A counter inactive | PRMT1 confirm inactive
NC(=O)C[n+]1cccc2ccccc21	A3A deaminase 43, PRMT1 FP inh 55 | APOBEC3A confirm 59 | UDG A3A counter inactive | PRMT1 confirm inactive
O=C(CN1CCOCC1)Nc1nc2ccc(Cl)cc2s1	none
CCC[n+]1c2ccccc2cc2ccccc21	A3A deaminase 47, ABHD5-PLIN5 inh 72 | APOBEC3A confirm 42 | UDG A3A counter inactive | ABHD5 PLIN5 conf 94 | HNF4 counter 84
Cc1ccc(C(=O)Nc2sc(C)c(C)c2C(=O)c2ccccc2)cc1	APOBEC3G inh 40, PRMT1 FP inh 51 | A3G conf 29 | UDG ctr A3G inactive | PRMT1 confirm inactive
O=C(COC(=O)c1cc[n+]([O-])cc1)Nc1ccc(Br)cc1	none (no result: NS3 helicase inh, HCV core dimer)
CCCC[n+]1c2ccccc2cc2ccccc21	A3A deaminase 55, ABHD5-PLIN5 inh 87 | APOBEC3A confirm 48 | UDG A3A counter inactive | ABHD5 PLIN5 conf 102 | HNF4 counter 100
Cc1ncc(CO)c2cc(C(=O)Nc3ccccc3Cl)c(=Nc3cccc(C(N)=O)c3)oc12	none
Cc1sc(NC(=O)c2ccccc2)c(C(=O)c2ccccc2)c1C	APOBEC3G inh 50, PRMT1 FP inh 30 | A3G conf 37 | UDG ctr A3G inactive | PRMT1 confirm inactive
CCCn1c(/C=C/c2cc[n+](C)cc2)nc2ccccc21	A3A deaminase 57 | APOBEC3A confirm 62
COc1ccc(S(=O)(=O)N2CCOCC2)cc1NC(=O)C1CCN(S(=O)(=O)c2ccc(Cl)cc2)CC1	none (no result: A3A deaminase, APOBEC3G inh, NS3 helicase inh, HCV core dimer)
CC1C/C(=C/c2ccncc2)C(=O)/C(=C/c2ccncc2)C1 (stereo not drawn)	ABHD5-PLIN5 inh 96.0 | ABHD5 PLIN5 conf 103.3 | HNF4 counter 105.6
N#Cc1sc2nc3c(c(-c4ccco4)c2c1N)CCCC3	none

Screening data: PubChem BioAssay, several laboratories
